Rows were chosen to be rich in hits. Some 12% of all compounds tested hit in one or more screens of this group.
Arbovirus anti – blocks arbovirus infection; AID 1251; actives 0.37% (n = 200,000); inhibition, % at 10 µM; arbovirus infection cell-based antiviral screen; in the data active = inhibition above about 30%
Wee1 stabilizer – blocks degradation of human Wee1 kinase. reporter increase, % at 5 µM. HeLa Luc-Wee1K328M stability, luciferase luminescence; 100% = proteasome inhibitor MG132 effect. actives 1.2% (n = 220,000). P30291;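 active = activation above the mean of all tested compounds plus 3 SD, set per screening run, cut at about 8.8% in these data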;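 note: cells exposed to compound for 20 h before luminescence read; 0% = DMSO alone and 100% = MG132 at 30 µM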
Rad51 HR inh – Rad51 (human) homologous recombination inhibition. AID 1385. inhibition, % at 10 µM. actives 0.085% (n = 200,000). Q06609. hRad51 DNA strand exchange, fluorescence dequenching;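 active = inhibition above 40% at the single screening dose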;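 note: 0% = DMSO control wells and 100% = blanks with heterologous ssDNA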
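Test system – preformed human Rad51 ssDNA filaments · Reagent – Donor/quencher-labelled 47-bp dsDNA substrate · Incubation – 37 °C 15-min filament assembly, 30-min compound preincubation, 15-min exchange · Signal – FRET fluorescence dequenching, excitation 485 nm, emission 520 nm · Read-out – percent inhibition from fluorescence, normalised to plate control and blank means · Benchmarks – plate control and blank wells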
CHOP inhibitor – blocks CHOP induction under ER stress; CHO-K1 CHOP-promoter luciferase, tunicamycin-induced, 15-18 h; inhibition, % at 10 µM; actives 3.8% (n = 220,000); AID 2732;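 active = compounds that reduced the stress-induced luciferase reporter signal by more than about 70% of percent inhibition, limit read from the data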;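 note: 0% = tunicamycin plus vehicle and 100% = wells without tunicamycin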
Lmaj promast – Leishmania major promastigote growth inhibition; Leishmania major promastigotes, resazurin fluorescence viability; AID 1063; inhibition, % at 10 µM; actives 9% (n = 200,000);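 note: promastigotes grown with compound for 44 hours at 28 °C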
PKD1 kinase inh – PKD1 (human) kinase inhibition | actives 0.056% (n = 200,000) | PKD1 kinase fluorescence polarization assay | AID 797 | inhibition, % (concentration not given with the values) | Q15139
Target sequence (Q15139 whole entry, looked up): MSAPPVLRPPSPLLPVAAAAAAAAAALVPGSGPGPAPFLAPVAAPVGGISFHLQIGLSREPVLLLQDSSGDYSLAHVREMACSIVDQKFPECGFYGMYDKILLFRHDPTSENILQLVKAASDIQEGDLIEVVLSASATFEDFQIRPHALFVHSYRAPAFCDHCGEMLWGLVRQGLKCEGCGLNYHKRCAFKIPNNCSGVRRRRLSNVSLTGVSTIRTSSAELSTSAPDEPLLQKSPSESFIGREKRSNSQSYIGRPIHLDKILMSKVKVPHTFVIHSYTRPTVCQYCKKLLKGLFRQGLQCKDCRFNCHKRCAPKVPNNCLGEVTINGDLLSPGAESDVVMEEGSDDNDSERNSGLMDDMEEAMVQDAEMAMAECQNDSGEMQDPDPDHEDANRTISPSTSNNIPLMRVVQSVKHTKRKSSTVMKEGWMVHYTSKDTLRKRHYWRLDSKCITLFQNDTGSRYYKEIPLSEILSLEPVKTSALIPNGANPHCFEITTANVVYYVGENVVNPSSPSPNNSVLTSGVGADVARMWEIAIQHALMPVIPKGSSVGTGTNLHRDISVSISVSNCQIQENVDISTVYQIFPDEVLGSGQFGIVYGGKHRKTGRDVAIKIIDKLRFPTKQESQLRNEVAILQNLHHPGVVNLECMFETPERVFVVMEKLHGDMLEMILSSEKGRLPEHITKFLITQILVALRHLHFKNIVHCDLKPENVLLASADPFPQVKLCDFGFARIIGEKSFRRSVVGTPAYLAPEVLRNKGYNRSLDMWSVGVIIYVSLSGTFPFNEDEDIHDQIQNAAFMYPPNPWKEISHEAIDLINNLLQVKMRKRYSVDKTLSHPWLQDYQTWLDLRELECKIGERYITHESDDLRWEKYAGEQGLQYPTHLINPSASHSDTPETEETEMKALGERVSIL
An asterisk follows results filed as active; nt = not tested or not shown. Cut-off read from the data, not from the text of the source, unless noted: active = inhibition above about 50%; inactive = the rest.

SMILES | Arbovirus anti | Wee1 stabilizer | Rad51 HR inh | CHOP inhibitor | Lmaj promast | PKD1 kinase inh
CN(C)CCNc1ncnc2c1sc1nc(N3CCOCC3)c3c(c12)CC(C)(C)SC3 | -34 | 1 | -4 | -19 | 101* | 4
CN(C)C(=O)c1cn(-c2ccccc2)nc1-c1cc2ccccc2o1 | -4 | -3 | -7 | -7 | 4 | -5
CN(Cc1ccccc1)C(=O)COC(=O)C1CCN(S(=O)(=O)c2cccs2)CC1 | 4 | -1 | -3 | 14 | -5 | -1
CC(=O)c1nn(-c2cccc(Br)c2)cc1C(=O)c1ccc(Br)cc1 | -18 | -1 | 2 | 78* | -6 | -6
CN1CCN(S(=O)(=O)c2cccc(C(=O)NCc3ccccc3Cl)c2)CC1 | -7 | -4 | 14 | -4 | -2 | -8
CN(Cc1ccccc1)C(=O)c1oc(=O)c2ccccc2c1-c1ccccc1 | 15 | -1 | -1 | 22 | 55* | -4
COc1ccc(S(=O)(=O)N[C@@H](Cc2ccc(Cl)cc2)C(=O)N2CC[C@@]3(O)CCCC[C@H]3C2)cc1 | 7 | 5 | -1 | 2 | 86* | -3
C/C(=N\NC(=O)Cn1c(-c2ccccn2)nc2ccccc21)c1cccc(O)c1 | 8 | 3 | 33 | -9 | 4 | 2
S=C(Nc1ccc(Cl)cc1)N1CCN(C2CCCCC2)CC1 | 11 | -1 | nt | 20 | 81* | 3
O=C(Cn1c(/C=C/c2ccccc2)nc2ccccc21)Nc1ccc(F)cc1 | -2 | -1 | -1 | 31 | 63* | 13
O=C(CNC(=O)c1cccc(F)c1)N/N=C/c1ccc([N+](=O)[O-])s1 | -15 | 1 | 30 | -1 | 100* | 5
Cc1cc(Br)c2c(c1)C(O)(N1CCCCC1C)C(=O)N2 (configuration not stated) | -2 | 0 | nt | -12 | 1 | -4
CCOC(=O)CC1COCCN1C(=O)CCc1nnc(-c2ccsc2)o1 (configuration not stated) | 2 | -5 | 3 | -33 | 20 | -8
O=c1c(Cl)c(NCCCO)cnn1-c1nc2ccccc2[nH]1 | -38 | 1 | -4 | 17 | 5 | 0
O=C(NN1C(=O)c2ccccc2NC1c1ccc([N+](=O)[O-])o1)c1ccccc1 (configuration not stated) | -3 | -4 | 0 | 3 | 86* | -8
COc1cc2[nH]c(=S)nc(NCCc3ccc(C)cc3)c2cc1OC | -17 | 5 | -13 | 67 | 97* | -9
O=[N+]([O-])c1cc2c(cc1/C=N/n1c(-c3ccccc3)n[nH]c1=S)OCO2 | 2 | 0 | 6 | -28 | 53* | -1
CC(OCC(O)CNCC1COc2ccccc2O1)c1ccc(Cl)cc1 (configuration not stated) | -5 | -2 | nt | 49 | 91* | -7
CC1CCCN(C(=O)c2ccc3c(c2NCCO)C(=O)c2ccccc2C3=O)C1 (configuration not stated) | -5 | 5 | -2 | 40 | 91* | -6
COc1ccc(N(C)S(=O)(=O)c2cccc(C(=O)N(C)Cc3ccc(C)o3)c2)cc1 | 4 | 0 | -13 | 31 | 5 | 0
COc1ccccc1NC(=S)N(Cc1ccc(C)cc1)Cc1cccnc1 | 12 | 2 | 9 | 10 | 6 | 2
CN1CCN(C(=O)/C=C/c2ccc([N+](=O)[O-])o2)CC1 | nt | 0 | -2 | -52 | nt | nt
CC1CCN(c2nc3ccc(C(=O)N4CCN(Cc5ccc6c(c5)OCO6)CC4)cc3s2)CC1 | -22 | -2 | nt | 64 | 92* | -4
Cc1ccc(-c2cc(C(=O)N/N=C/c3c(C)nn(C)c3C)c3ccccc3n2)c(C)c1 | -10 | -1 | 6 | 44 | 100* | 2
COc1ccccc1NS(=O)(=O)c1cc(C(=O)N2CC(C)CC(C)C2)ccc1C (configuration not stated) | -5 | -1 | -4 | 19 | 8 | 0
CCCc1cc(C(=O)Nc2ccc(C)cc2)no1 | -9 | -3 | -2 | -11 | -9 | -10
Cc1cc(N/N=C/c2c(O)ccc3ccccc23)nc(-c2ccccc2O)n1 | 19 | -2 | 9 | 33 | 97* | 3
COc1ccccc1NC(=O)COc1ccc(CO)cc1Cl | 2 | 0 | -6 | 38 | -1 | 6
COc1cc2c(cc1NC(=O)CSc1nc3cc(Cl)ccc3s1)oc1ccccc12 | -30 | -2 | -8 | 28 | 51* | -4
O=C(Nn1c(-c2ccc(Br)cc2)nc2ccccc2c1=O)c1ccncc1 | 15 | 1 | -5 | 8 | -2 | -7

Source: PubChem BioAssay (several laboratories)
